Results as given in ChEMBL document CHEMBL1135143, “Discovery and evaluation of N-(triazin-1,3,5-yl) phenylalanine derivatives as VLA-4 integrin antagonists” (Bioorg Med Chem Lett, 2002).

Columns and labels:
[1] = Compound was evaluated for rate of clearance by using IPRL (Isolated Perfused Rat Liver); assay type: ADME
Integrin alpha-4/beta-1 [2] = target: T1, Integrin alpha-4/beta-1 (Homo sapiens, UniProt P05556+P13612); assay: Inhibition of VLA-4 from HL60 lysate in a protein-based ligand binding assay.
T1 sequence (P05556 whole entry): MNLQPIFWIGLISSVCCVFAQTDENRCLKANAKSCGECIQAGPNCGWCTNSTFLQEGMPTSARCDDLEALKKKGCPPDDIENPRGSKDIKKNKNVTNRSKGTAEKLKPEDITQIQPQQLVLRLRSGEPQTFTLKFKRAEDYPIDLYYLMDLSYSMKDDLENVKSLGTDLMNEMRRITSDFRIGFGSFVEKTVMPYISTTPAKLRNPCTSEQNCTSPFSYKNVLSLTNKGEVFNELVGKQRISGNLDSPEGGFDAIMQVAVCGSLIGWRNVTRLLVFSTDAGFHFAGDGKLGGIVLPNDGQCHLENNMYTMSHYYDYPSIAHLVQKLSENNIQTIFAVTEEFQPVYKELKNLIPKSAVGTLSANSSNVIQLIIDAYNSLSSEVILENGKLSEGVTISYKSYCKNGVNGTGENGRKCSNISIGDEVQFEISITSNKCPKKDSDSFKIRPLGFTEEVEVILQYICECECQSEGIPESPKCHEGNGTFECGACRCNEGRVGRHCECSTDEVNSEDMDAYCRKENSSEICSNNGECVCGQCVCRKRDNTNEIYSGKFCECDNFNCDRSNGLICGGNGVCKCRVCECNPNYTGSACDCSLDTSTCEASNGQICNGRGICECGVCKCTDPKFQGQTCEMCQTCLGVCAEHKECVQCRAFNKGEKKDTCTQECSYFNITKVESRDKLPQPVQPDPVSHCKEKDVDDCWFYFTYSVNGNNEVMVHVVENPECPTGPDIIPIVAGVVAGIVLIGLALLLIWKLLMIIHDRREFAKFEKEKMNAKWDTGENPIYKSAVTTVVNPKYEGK
T1 sequence (P13612 whole entry): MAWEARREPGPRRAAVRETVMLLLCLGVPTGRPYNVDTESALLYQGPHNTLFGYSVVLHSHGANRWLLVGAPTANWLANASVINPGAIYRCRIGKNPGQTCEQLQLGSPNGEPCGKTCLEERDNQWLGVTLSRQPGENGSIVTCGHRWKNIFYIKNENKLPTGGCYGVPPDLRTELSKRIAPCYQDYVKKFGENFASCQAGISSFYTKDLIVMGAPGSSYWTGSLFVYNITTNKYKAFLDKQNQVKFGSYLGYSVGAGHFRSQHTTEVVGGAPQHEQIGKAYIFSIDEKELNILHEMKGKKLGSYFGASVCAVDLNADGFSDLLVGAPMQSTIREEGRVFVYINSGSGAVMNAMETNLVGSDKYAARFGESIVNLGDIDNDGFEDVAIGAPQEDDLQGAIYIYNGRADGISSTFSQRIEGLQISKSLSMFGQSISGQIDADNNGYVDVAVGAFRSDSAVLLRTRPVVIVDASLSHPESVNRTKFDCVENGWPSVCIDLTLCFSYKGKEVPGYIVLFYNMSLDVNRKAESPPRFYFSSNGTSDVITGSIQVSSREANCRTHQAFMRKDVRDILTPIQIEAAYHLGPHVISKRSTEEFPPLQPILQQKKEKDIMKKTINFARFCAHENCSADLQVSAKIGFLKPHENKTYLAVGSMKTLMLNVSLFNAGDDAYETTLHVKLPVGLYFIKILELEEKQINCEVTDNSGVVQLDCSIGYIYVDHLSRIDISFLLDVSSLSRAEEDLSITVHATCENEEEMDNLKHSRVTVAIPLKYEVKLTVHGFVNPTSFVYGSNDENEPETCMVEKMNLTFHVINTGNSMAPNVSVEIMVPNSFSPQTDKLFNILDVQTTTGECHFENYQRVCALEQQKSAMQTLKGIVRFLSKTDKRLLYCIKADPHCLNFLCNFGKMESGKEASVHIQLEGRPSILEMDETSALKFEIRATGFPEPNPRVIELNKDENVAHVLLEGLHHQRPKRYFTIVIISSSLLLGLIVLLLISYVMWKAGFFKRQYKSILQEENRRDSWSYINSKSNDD
How it was run: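 Compounds titrated into two-domain VCAM-Fc-Ig solution, then added to VLA-4-coated wells; TBS, 1% BSA, 1 mM MnCl2, 0.1% Tween, 2 h room temperature. After washing, bound VCAM detected with peroxidase-coupled anti-human Fc.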

Integrin alpha-4/beta-1 [3] = target: T1, Integrin alpha-4/beta-1; assay: Inhibition of VLA-4 expressed in Jurkat cell line, in a cell-based adhesion assay.
How it was run: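 VLA-4-expressing Jurkat cells incubated 30 min at 37 °C with test compound on plates carrying human two-domain VCAM-1-Fc captured by anti-human Fc; after washing, adherent cells stained with Rose Bengal.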

COc1nc(N[C@@H](Cc2ccc(NC(=O)c3c(Cl)cncc3Cl)cc2)C(=O)O)nc(N(C)C)n1
k el [1]: 0.000306 s⁻¹
IC50 (Integrin alpha-4/beta-1 [2]): 16 nM
IC50 (Integrin alpha-4/beta-1 [3]): 590 nM

CCCOc1nc(N[C@@H](Cc2ccc(NC(=O)c3c(Cl)cncc3Cl)cc2)C(=O)O)nc(OCCC)n1
k el [1]: 5.56e-05 s⁻¹
IC50 (Integrin alpha-4/beta-1 [2]): 50 nM
IC50 (Integrin alpha-4/beta-1 [3]): 740 nM

COc1nc(N[C@@H](Cc2ccc(OCc3c(Cl)cccc3Cl)cc2)C(=O)O)nc(OC)n1
k el [1]: 0.000611 s⁻¹
IC50 (Integrin alpha-4/beta-1 [2]): 1500 nM

COc1nc(N[C@@H](Cc2ccc(NC(=O)c3c(Cl)cncc3Cl)cc2)C(=O)O)nc(N2CCOCC2)n1
IC50 (Integrin alpha-4/beta-1 [2]): 14 nM
IC50 (Integrin alpha-4/beta-1 [3]): 510 nM

COc1nc(N[C@@H](Cc2ccc(NC(=O)c3c(Cl)cccc3Cl)cc2)C(=O)O)nc(OC)n1
k el [1]: 0.000194 s⁻¹
IC50 (Integrin alpha-4/beta-1 [2]): 30 nM
IC50 (Integrin alpha-4/beta-1 [3]): 4000 nM

O=C(Nc1ccc(C[C@H](NC(=O)c2c(Cl)cncc2Cl)C(=O)O)cc1)c1c(Cl)cncc1Cl
k el [1]: 0.00108 s⁻¹
IC50 (Integrin alpha-4/beta-1 [2]): 0.9 nM
IC50 (Integrin alpha-4/beta-1 [3]): 0.5 nM

CC(=O)N1CSC[C@@H]1C(=O)N[C@@H](Cc1ccc(NC(=O)c2c(Cl)cncc2Cl)cc1)C(=O)O
k el [1]: 0.00103 s⁻¹
IC50 (Integrin alpha-4/beta-1 [2]): 0.6 nM
IC50 (Integrin alpha-4/beta-1 [3]): 0.5 nM

O=C(Nc1ccc(C[C@H](Nc2cc(Cl)ncn2)C(=O)O)cc1)c1c(Cl)cncc1Cl
k el [1]: 0.000583 s⁻¹

O=C(Nc1ccc(C[C@H](Nc2ccc([N+](=O)[O-])cn2)C(=O)O)cc1)c1c(Cl)cncc1Cl
k el [1]: 0.000278 s⁻¹

COc1nc(N[C@@H](Cc2ccc(NC(=O)c3c(Cl)cncc3Cl)cc2)C(=O)O)nc(N2CCNCC2)n1
k el [1]: 0.000583 s⁻¹
IC50 (Integrin alpha-4/beta-1 [2]): 25 nM
IC50 (Integrin alpha-4/beta-1 [3]): 1000 nM

COc1nc(N[C@@H](Cc2ccc(N(C)C(=O)c3c(Cl)cncc3Cl)cc2)C(=O)O)nc(OC)n1
IC50 (Integrin alpha-4/beta-1 [2]): 5500 nM

COc1nc(N[C@@H](Cc2ccc(NC(=O)c3c(Cl)cncc3Cl)cc2)C(=O)O)nc(OC)n1
k el [1]: 0.000306 s⁻¹
IC50 (Integrin alpha-4/beta-1 [2]): 8 nM
IC50 (Integrin alpha-4/beta-1 [3]): 900 nM

COc1nc(NCCO)nc(N[C@@H](Cc2ccc(NC(=O)c3c(Cl)cncc3Cl)cc2)C(=O)O)n1
k el [1]: 0.0005 s⁻¹
IC50 (Integrin alpha-4/beta-1 [2]): 7 nM
IC50 (Integrin alpha-4/beta-1 [3]): 320 nM

COc1nc(N[C@@H](Cc2ccc(NC(=O)c3c(Cl)cncc3Cl)cc2)C(=O)O)nc(Oc2ccccc2)n1
k el [1]: 0.000167 s⁻¹
IC50 (Integrin alpha-4/beta-1 [2]): 30 nM
IC50 (Integrin alpha-4/beta-1 [3]): 320 nM

CCN(CC)c1nc(N[C@@H](Cc2ccc(NC(=O)c3c(Cl)cncc3Cl)cc2)C(=O)O)nc(OC)n1
IC50 (Integrin alpha-4/beta-1 [2]): 70 nM
IC50 (Integrin alpha-4/beta-1 [3]): 1620 nM

COc1nc(N[C@@H](Cc2ccc(NC(=O)c3c(F)cccc3C(F)(F)F)cc2)C(=O)O)nc(OC)n1
k el [1]: 0.000167 s⁻¹
IC50 (Integrin alpha-4/beta-1 [2]): 50 nM
IC50 (Integrin alpha-4/beta-1 [3]): 4600 nM

COc1nc(N[C@@H](Cc2ccc(NC(=O)c3c(Cl)cncc3Cl)cc2)C(=O)O)nc(N2CCC(C(=O)O)CC2)n1
k el [1]: 0.000583 s⁻¹
IC50 (Integrin alpha-4/beta-1 [2]): 6 nM
IC50 (Integrin alpha-4/beta-1 [3]): 240 nM

CCCOc1nc(N[C@@H](Cc2ccc(NC(=O)c3c(Cl)cncc3Cl)cc2)C(=O)O)nc(OC)n1
k el [1]: 0.000639 s⁻¹
IC50 (Integrin alpha-4/beta-1 [2]): 45 nM
IC50 (Integrin alpha-4/beta-1 [3]): 300 nM

CCCNc1nc(N[C@@H](Cc2ccc(NC(=O)c3c(Cl)cncc3Cl)cc2)C(=O)O)nc(OC)n1
k el [1]: 0.000667 s⁻¹
IC50 (Integrin alpha-4/beta-1 [2]): 25 nM
IC50 (Integrin alpha-4/beta-1 [3]): 740 nM
